Data from ChEMBL document CHEMBL5712090, “Therapeutic targeting of p300/CBP HAT domain for the treatment of NUT midline carcinoma” (Oncogene, 2020).
Calls of active or inactive are those of the source. The rule behind the calls is not given here.

Tests used:
HCC2429 [1] = assay: Induction of squamous differentiation in human HCC2429 cells assessed as accumulation of pan-keratin in cytoplasm at 0.5 microM for 5 days by immunofluorescence staining method; format: functional, cell-based; conditions: time 5.0 day
Summary of the method: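 HCC2429 cells exposed 5 days to 0.5 µM. Cytokeratin detected by immunofluorescence.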

HCC2429 [2] = assay: Induction of cell differentiation in human HCC2429 cells assessed as c-fos mRNA level at 250 nM for 5 days in presence of JQ1 by qRT-PCR analysis; format: functional, cell-based; conditions: time 5.0 day
Summary of the method: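 HCC2429 cells given 250 nM, 50 nM JQ1, or the combination for 5 days. KRT10, KRT14, TGM1 and c-fos mRNA by qRT-PCR. Mean ± SEM of three independent experiments.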

HCC2429 [3] = assay: Induction of apoptosis in human HCC2429 cells assessed as cleaved caspase-3 expression at 250 nM incubated for 72 hrs in presence of JQ1 by immunoblot analysis; format: functional, cell-based
Summary of the method: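 HCC2429 cells treated 72 h with 250 nM alone, 50 nM JQ1 alone, or both combined. Cleaved caspase-3 detected by immunoblot.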

HCC2429 [4] = assay: Inhibition of p300/CBP in human HCC2429 cells assessed as BRD4-NUT level at MYC promoter and TP63 enhancer region with 1 microM for 3 days by ChIP analysis; format: cell-based; conditions: time 3.0 day
Summary of the method: (§1)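 HCC2429 cells held 3 days at 1 µM or DMSO. Chromatin precipitated with H3K27ac, NUT or normal rabbit IgG antibodies. MYC promoter and TP63 enhancer quantified by qPCR as fold enrichment over IgG. Mean ± SEM, four independent experiments.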

HCC2429 [5] = assay: Inhibition of p300/CBP in human HCC2429 cells assessed as H3K27ac protein acetylation at 1 microM for 3 days by immunofluorescence analysis; format: cell-based; conditions: time 3.0 day
Summary of the method: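 HCC2429 cells treated 3 days with 1 µM or DMSO. H3K27ac, BRD4-NUT and wild-type BRD4 imaged by immunofluorescence.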

HCC2429 [6] = assay: Induction of cell cycle arrest in human HCC2429 cells assessed as G1 cell cycle arrest at 0.5 microM incubated for 24 hrs by flow cytometry analysis; format: functional, cell-based
Summary of the method: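 HCC2429 cells exposed to 0.5 or 1 µM for 24, 48 and 72 h, then analysed by flow cytometry. Mean ± SEM, three independent experiments.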

HCC2429 [7] = assay: Antiproliferative activity against human HCC2429 cells for 72 hrs incubation measured by Celltiter Glo Cell Viability assay; format: functional, cell-based; conditions: HCC2429, 72 h
Summary of the method: (§2)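 Cells exposed to inhibitor over 10 nM–25 µM for 72 h; viability read by CellTiter Glo luminescence. IC50 taken from dose-response curve fit. Mean ± SD of three technical replicates.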

HCC2429 [8] = assay: Inhibition of p300/CBP in human HCC2429 cells assessed as H3K27ac protein acetylation at MYC promoter and TP63 enhancer region with 1 microM for 3 days by ChIP analysis; format: cell-based; conditions: time 3.0 day; summary of the method: as §1
HCC2429 [9] = assay: Inhibition of colony formation in human HCC2429 cells assessed as inhibition in colony formation at 250 nM incubated for 72 hrs in presence of JQ1 by crystal violet staining based assay; format: functional, cell-based
Summary of the method: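 HCC2429 cells incubated 72 h with 250 nM, 50 nM JQ1, or both. Colony formation then scored.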

HCC2429 [10] = assay: Downregulation of MYC mRNA level in human HCC2429 cells for 48 hrs treatment by qRT-PCR analysis; format: functional, cell-based
Summary of the method: (§3)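 HCC2429 cells treated at indicated concentrations for 48 h. MYC, CCAT1 and TP63 mRNA measured by quantitative RT-PCR.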

HCC2429 [11] = assay: Downregulation of MYC protein level in human HCC2429 cells for 48 hrs treatment by qRT-PCR analysis; format: functional, cell-based; conditions: in the assay text read “immunoblot analysis” for “qRT-PCR analysis”
Summary of the method: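 HCC2429 cells treated at indicated concentrations for 48 h. MYC and H3K27ac protein assessed by immunoblot.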

PER-403 = assay: Induction of squamous differentiation in human PER-403 cells assessed as change in cell phenotype at 0.5 microM for 5 days by immunofluorescence staining method; format: functional, cell-based; conditions: time 5.0 day
HCC2429 [12] = assay: Induction of cell differentiation in human HCC2429 cells assessed as increase in involucrin-protein level at 0.5 microM for 5 days by immunoblot analysis
HCC2429 [13] = assay: Induction of cell differentiation in human HCC2429 cells assessed as increase in c-fos mRNA level at 0.5 microM for 5 days by qRT-PCR analysis
Ty-82 = assay: Antiproliferative activity against human Ty-82 cells for 72 hrs incubation measured by Celltiter Glo Cell Viability assay; format: functional, cell-based; conditions: TY82, 72 h; summary of the method: as §2
HCC2429 [14] = assay: Downregulation of CCAT1 mRNA level in human HCC2429 cells for 48 hrs treatment by qRT-PCR analysis; format: functional, cell-based; summary of the method: as §3
HCC2429 [15] = assay: Induction of apoptosis in human HCC2429 cells assessed as cleaved caspase-3 expression at 0.5 microM incubated for 72 hrs by immunoblot analysis; format: functional, cell-based
Summary of the method: (§4)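 HCC2429 cells given 0.5 or 1 µM for 24, 48 and 72 h. Cleaved caspase-3 detected by immunoblot.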

HCC2429 [16] = assay: Induction of apoptosis in human HCC2429 cells assessed as cleaved caspase-3 expression at 0.5 microM incubated for 48 hrs by immunoblot analysis; format: functional, cell-based; summary of the method: as §4
[17] = Antiproliferative activity against human 00-143 cells for 72 hrs incubation measured by Celltiter Glo Cell Viability assay; format: functional, cell-based; conditions: 00-143, 72 h; summary of the method: as §2
HCC2429 [18] = assay: Downregulation of TP63 mRNA level in human HCC2429 cells for 48 hrs treatment by qRT-PCR analysis; format: functional, cell-based; summary of the method: as §3
TC-797 = assay: Induction of squamous differentiation in human TC-797 cells assessed as change in cell phenotype at 0.5 microM for 5 days by immunofluorescence staining method; format: functional, cell-based; conditions: time 5.0 day
HCC2429 [19] = assay: Induction of squamous differentiation in human HCC2429 cells assessed as flattening of cells at 0.5 microM for 5 days by immunofluorescence staining method; format: functional, cell-based; conditions: time 5.0 day

For `CNC(=O)Nc1ccc2c(c1)CC[C@@]21OC(=O)N(CC(=O)N(Cc2ccc(F)cc2)[C@@H](C)C(F)(F)F)C1=O` [A-485], the Activity (HCC2429 [1]) was “Active”, the Activity (HCC2429 [2]) was “Active” and the Activity (HCC2429 [3]) was “Active”. For the same molecule, the inhibition (HCC2429 [4]) was “Active”, the inhibition (HCC2429 [5]) was “Active” and the Activity (HCC2429 [6]) was “Active”. For the same molecule, the IC50 (HCC2429 [7]) was 750 nM, the inhibition (HCC2429 [8]) was “Active” and the inhibition (HCC2429 [9]) was “Active”. For the same molecule, the Activity (HCC2429 [10]) was “Active”, the Activity (HCC2429 [11]) was “Active” and the Activity (PER-403) was “Active”. The Activity (HCC2429 [12]) was “Active”, the Activity (HCC2429 [13]) was “Active” and the IC50 (Ty-82) was 210 nM. For the same molecule, the Activity (HCC2429 [14]) was “Active”, the Activity (HCC2429 [15]) was “Active” and the Activity (HCC2429 [16]) was “Active”. For the same molecule, the IC50 [17] was 980 nM, the Activity (HCC2429 [18]) was “Active” and the Activity (TC-797) was “Active”. For the same molecule, the Activity (HCC2429 [19]) was “Active”.
